Source: ChEMBL document CHEMBL4765226, “Identification of a Human Toll-Like Receptor (TLR) 8-Specific Agonist and a Functional Pan-TLR Inhibitor in 2-Aminoimidazoles” (J Med Chem, 2016)
The source made the active and inactive calls. The calls are words filed in the database; no cut-off is given here.

Tests used:
Format in all cases: cell-based
[1] = target: T1, Toll-like receptor 8 (Homo sapiens) (UniProt Q9NR97); assay: Agonist activity at human TLR8 stably expressed in HEK293 cells cotransfected with secreted alkaline phosphatase assessed as induction of NFkappaB activation by measuring maximal response by quanti-blue SEAP reporter gene-based spectrophotometric method; conditions: filed as agonist
T1 sequence (whole entry): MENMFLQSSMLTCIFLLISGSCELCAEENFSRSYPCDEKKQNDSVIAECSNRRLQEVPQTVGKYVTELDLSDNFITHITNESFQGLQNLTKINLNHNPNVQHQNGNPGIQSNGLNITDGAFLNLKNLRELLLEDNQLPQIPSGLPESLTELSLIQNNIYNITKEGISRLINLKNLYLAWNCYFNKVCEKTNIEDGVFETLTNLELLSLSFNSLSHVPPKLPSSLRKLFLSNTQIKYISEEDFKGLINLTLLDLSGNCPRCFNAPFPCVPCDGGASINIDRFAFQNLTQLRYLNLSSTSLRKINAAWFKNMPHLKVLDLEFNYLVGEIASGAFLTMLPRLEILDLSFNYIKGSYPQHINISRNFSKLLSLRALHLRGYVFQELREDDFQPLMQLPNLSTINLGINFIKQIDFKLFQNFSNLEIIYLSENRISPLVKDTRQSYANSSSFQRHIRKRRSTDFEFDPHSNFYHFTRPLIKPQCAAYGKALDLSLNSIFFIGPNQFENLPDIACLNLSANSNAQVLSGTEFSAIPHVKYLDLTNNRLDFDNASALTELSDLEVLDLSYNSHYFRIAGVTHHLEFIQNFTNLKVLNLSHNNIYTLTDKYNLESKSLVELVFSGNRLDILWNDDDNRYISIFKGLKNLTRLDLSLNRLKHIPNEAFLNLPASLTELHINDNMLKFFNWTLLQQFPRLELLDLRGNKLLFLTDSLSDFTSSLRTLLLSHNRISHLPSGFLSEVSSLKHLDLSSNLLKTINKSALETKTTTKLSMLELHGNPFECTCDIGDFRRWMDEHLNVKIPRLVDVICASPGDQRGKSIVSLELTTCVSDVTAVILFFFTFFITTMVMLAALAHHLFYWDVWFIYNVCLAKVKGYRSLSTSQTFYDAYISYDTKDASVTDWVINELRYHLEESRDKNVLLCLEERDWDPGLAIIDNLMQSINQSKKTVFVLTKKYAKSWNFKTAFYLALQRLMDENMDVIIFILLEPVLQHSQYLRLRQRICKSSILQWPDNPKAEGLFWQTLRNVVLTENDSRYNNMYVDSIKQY
How it was run: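 TLR8/sAP HEK293 reporter cells, about 10^5 cells/ml, were exposed to graded ligand concentrations, and sAP was read at 620 nm with a chromogenic detection medium. Maximal response was compared across the dose-response curve, with area under the curve also reported. Quadruplicate samples were used.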

[2] = target: Toll-like receptor 4 (Homo sapiens, UniProt O00206); assay: Agonist activity at human TLR4 stably expressed in HEK293 cells cotransfected with secreted alkaline phosphatase assessed as induction of NFkappaB activation by quanti-blue SEAP reporter gene based spectrophotometric method
How it was run: (§1)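 HEK293 cells stably co-transfected with the matching human TLR (2, 3, 4, 5, 7, 8 or 9) and NF-κB/AP-1-driven secreted alkaline phosphatase were kept in selection medium. About 10^5 cells/ml were incubated with graded concentrations of stimulus. sAP was read at 620 nm with a chromogen in detection medium. EC50 came from four-parameter logistic fits on quadruplicates.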

[3] = target: Toll-like receptor 5 (Homo sapiens, UniProt O60602); assay: Agonist activity at human TLR5 stably expressed in HEK293 cells cotransfected with secreted alkaline phosphatase assessed as induction of NFkappaB activation by quanti-blue SEAP reporter gene based spectrophotometric method; how it was run: as §1
[4] = target: T2, Toll-like receptor 9 (Homo sapiens) (UniProt Q9NR96); assay: Agonist activity at human TLR9 stably expressed in HEK293 cells cotransfected with secreted alkaline phosphatase assessed as induction of NFkappaB activation by quanti-blue SEAP reporter gene based spectrophotometric method; how it was run: as §1
T2 sequence (whole entry): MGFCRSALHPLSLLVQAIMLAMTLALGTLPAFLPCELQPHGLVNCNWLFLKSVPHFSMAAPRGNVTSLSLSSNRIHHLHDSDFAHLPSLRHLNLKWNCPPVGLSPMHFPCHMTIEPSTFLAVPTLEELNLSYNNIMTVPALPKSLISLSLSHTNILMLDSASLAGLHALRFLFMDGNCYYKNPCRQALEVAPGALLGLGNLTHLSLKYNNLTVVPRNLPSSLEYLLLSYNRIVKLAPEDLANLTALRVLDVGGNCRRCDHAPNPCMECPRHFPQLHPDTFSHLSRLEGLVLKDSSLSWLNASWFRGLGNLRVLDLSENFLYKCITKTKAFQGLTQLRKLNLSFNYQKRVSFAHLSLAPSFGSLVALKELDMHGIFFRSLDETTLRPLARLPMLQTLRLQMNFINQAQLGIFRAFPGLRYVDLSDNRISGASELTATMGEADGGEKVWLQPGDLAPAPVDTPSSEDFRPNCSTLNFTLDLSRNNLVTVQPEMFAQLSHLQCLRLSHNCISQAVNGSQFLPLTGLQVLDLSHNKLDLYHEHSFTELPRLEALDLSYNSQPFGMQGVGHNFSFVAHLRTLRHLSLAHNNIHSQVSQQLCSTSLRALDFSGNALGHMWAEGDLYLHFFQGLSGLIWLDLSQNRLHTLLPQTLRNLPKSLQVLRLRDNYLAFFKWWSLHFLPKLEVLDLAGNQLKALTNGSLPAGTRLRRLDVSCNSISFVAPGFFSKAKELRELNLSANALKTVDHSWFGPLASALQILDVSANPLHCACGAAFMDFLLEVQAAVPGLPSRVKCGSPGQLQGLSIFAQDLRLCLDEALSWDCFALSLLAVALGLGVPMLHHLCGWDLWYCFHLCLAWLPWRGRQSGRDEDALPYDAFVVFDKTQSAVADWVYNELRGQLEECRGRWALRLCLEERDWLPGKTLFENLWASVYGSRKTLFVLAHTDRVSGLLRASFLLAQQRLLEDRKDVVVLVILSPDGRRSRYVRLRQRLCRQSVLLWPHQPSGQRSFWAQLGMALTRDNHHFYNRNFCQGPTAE

Chain of Toll-like receptor 5 (O60602 whole entry): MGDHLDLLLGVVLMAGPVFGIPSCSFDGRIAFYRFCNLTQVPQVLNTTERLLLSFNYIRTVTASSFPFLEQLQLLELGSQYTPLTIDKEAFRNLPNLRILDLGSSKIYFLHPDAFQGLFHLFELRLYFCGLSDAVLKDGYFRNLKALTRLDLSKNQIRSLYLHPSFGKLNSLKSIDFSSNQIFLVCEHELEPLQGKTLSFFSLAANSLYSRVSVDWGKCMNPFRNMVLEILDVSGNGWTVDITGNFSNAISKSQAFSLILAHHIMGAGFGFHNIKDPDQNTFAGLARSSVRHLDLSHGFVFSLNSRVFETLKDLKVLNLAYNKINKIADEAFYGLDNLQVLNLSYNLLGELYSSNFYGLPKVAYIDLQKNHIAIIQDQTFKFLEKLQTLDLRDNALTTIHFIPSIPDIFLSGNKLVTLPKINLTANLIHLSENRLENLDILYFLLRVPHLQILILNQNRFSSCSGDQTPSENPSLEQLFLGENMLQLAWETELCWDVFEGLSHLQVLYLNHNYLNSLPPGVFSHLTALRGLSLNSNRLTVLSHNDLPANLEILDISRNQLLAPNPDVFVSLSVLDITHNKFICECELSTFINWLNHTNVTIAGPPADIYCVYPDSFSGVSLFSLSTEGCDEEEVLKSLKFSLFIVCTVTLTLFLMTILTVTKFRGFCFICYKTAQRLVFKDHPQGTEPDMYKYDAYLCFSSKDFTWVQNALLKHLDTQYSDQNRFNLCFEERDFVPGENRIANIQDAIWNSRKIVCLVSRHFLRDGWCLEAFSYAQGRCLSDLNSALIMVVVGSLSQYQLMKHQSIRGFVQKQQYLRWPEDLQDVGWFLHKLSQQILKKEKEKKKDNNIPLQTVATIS
Chain of Toll-like receptor 4 (O00206 whole entry): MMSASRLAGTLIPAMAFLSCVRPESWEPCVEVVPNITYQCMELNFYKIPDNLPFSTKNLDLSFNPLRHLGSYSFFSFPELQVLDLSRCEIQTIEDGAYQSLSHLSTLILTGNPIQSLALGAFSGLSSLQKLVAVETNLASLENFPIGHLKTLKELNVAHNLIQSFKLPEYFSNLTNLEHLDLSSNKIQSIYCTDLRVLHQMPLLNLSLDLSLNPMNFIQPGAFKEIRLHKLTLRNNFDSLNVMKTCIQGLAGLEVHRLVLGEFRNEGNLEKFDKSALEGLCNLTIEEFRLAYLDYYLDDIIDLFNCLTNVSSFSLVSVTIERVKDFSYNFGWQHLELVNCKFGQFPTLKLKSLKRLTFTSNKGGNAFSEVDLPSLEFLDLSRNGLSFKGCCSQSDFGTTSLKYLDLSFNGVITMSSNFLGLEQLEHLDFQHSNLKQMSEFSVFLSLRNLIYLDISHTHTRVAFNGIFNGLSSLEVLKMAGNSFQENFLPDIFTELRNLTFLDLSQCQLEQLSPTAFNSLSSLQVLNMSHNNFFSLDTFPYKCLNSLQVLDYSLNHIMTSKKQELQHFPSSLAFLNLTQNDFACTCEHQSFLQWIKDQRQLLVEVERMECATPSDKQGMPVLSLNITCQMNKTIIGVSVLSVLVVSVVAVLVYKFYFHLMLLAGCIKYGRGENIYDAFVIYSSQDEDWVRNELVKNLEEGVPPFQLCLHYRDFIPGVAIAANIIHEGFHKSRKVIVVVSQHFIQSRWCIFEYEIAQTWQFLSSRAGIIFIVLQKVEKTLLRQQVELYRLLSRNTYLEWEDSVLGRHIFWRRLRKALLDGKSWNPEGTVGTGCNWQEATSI

| Structure (SMILES) | RUmax [1] | Activity [2] | Activity [3] | Activity [4] |
| --- | --- | --- | --- | --- |
| CCCCCn1cc(-c2cccc(C)c2C)nc1N | 1.3 | inactive | inactive | inactive |
| CCCCCn1ccnc1N | 1.2 | inactive | inactive | inactive |
| CCCCCn1cc(-c2ccc(F)cc2C)nc1N | 1.7 | inactive | inactive | inactive |
| CCCCCn1cc(-c2ccc(OC)cc2C)nc1N | 0.9 | inactive | inactive | inactive |
| CCCCCn1cc(-c2ccccc2CO)nc1N | 1.6 | inactive | inactive | inactive |
| CCCCCn1cc(-c2cccc(C)c2)nc1N | 1 | inactive | inactive | inactive |
